Test results published in ChEMBL document CHEMBL1123247, “Nucleoside conjugates. 7. Synthesis and antitumor activity of 1-beta-D-arabinofuranosylcytosine conjugates of ether lipids” (J Med Chem, 1986).

Assays:
L1210 [1] = experiment: Antitumor activity was determined against the ip implanted L1210 leukemia in mice by range in survival days at 100 mg/kg (treatment of 1-5qd schedule) dosage; 18-32; type: functional, Mus musculus; settings: route intraperitoneal
Method in brief: (§1)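 DBA/2J mice, 23-28 g, in groups of 6, were inoculated ip with 1×10^6 L1210 cells on day 0. Dosing was ip starting 24 h later on the stated daily schedules. Conjugates were given as sonicated solutions and reference prodrugs as suspensions in 0.9% NaCl with 0.5% Tween-80. Mice were observed daily until death or 45 days. Median survival T/C was calculated from survivors per NCI protocols.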

L1210 [2] = experiment: Antitumor activity was determined against the ip implanted L1210 leukemia in mice by range in survival days at 400 mg/kg (treatment of 1qd schedule) dosage; Range is 15-29; type: functional, Mus musculus; settings: route intraperitoneal; method in brief: as §1
P388 [3] = experiment: Antitumor activity was determined against the ip implanted P388 leukemia in mice by percent median survival rate (treated/control) at 500 mg/kg (1 qd treatment schedule) dosage; >45.0/11.0; type: functional, Mus musculus; settings: route intraperitoneal
L1210 [4] = experiment: Antitumor activity was determined against the ip implanted L1210 leukemia in mice by 45-day survivors in mice at 40 mg/kg (treatment of 1-5qd schedule) dosage; type: functional, Mus musculus; settings: route intraperitoneal
Method in brief: (§2)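 DBA/2J mice in groups of 6 (wt 23-28 g) were inoculated ip with 1×10^6 L1210 cells on day 0. Dosing was ip from 24 h, in 0.9% NaCl with 0.5% Tween-80 (conjugates sonicated), across a range of doses. Mice were observed daily until death or 45 days. Median T/C was computed from survivors per NCI protocols, and ILS = (T/C − 1)×100.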

L1210 [5] = experiment: Antitumor activity was determined against the ic implanted L1210 lymphoid leukemia in mice by percent median survival rate (treated/control) at 300 mg/kg (1 qd treatment schedule) dosage; 21.0/7.0; type: functional, Mus musculus
L1210 [6] = experiment: Antitumor activity was determined against the ic implanted L1210 lymphoid leukemia in mice by range in survival days at 300 mg/kg (1 qd treatment schedule) dosage; Range is 19-23; type: functional, Mus musculus
L1210 [7] = experiment: Antitumor activity was determined against the ic implanted L1210 lymphoid leukemia in mice by change in […] at 133 mg/kg (1,5,9qd treatment schedule) dosage; type: functional, Mus musculus
Method in brief: (§3)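 DBA/2J mice, 6 per group (wt 26-32 g), inoculated ic with 1×10^5 L1210 cells on day 0. Dosing ip began 24 h after inoculation, with a sonicated solution or suspension in 0.9% NaCl containing 0.5% Tween-80, given over a range of doses. Animals were followed daily until death. Body weight change, median survival T/C, and %ILS = (T/C − 1) × 100 were computed from survivors per NCI protocols.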

L1210 [8] = experiment: Antitumor activity was determined against the ic implanted L1210 lymphoid leukemia in mice by percent increase in life span at 500 mg/kg (treatment of 1qd schedule) dosage
P388 [9] = experiment: Antitumor activity was determined against the ip implanted P388 leukemia in mice by percent increase in life span at 300 mg/kg (treatment of 1qd schedule) dosage; settings: route intraperitoneal
L1210 [10] = experiment: Antitumor activity was determined against the ic implanted L1210 lymphoid leukemia in mice by change in […] at 167 mg/kg (treatment of 1, 5, 9qd schedule) dosage; type: functional, Mus musculus; method in brief: as §3
P388 [11] = experiment: Antitumor activity was determined against the ip implanted P388 leukemia in mice by change in […] at 133 mg/kg (treatment of 1qd schedule) dosage; type: functional, Mus musculus; settings: dose 300 mg/kg; route intraperitoneal; in the assay text read “300 mg/kg” for “133 mg/kg”
Method in brief: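 P388 leukemia, 1×10^6 cells implanted ip on day 0 into DBA/2J mice, groups of 6 (wt 23-33 g). Dosing ip started 24 h post-inoculation, vehicle 0.9% NaCl containing 0.5% Tween-80. Animals were observed daily until death or 45 days. Outputs were weight change, median survival T/C from survivors per NCI protocols, and %ILS = (T/C − 1) × 100.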

L1210 [12] = experiment: Antitumor activity was determined against the ip implanted L1210 leukemia in mice by range in survival days at 80 mg/kg (treatment of 1-5qd schedule) dosage; Range is 21-30; type: functional, Mus musculus; settings: route intraperitoneal; method in brief: as §1
L1210 [13] = experiment: Antitumor activity was determined against the ip implanted L1210 leukemia in mice by change in […] at 80 mg/kg (treatment of 1-5qd schedule) dosage; type: functional, Mus musculus; settings: route intraperitoneal
Method in brief: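 DBA/2J mice, 6 per group (wt 23-28 g), inoculated ip with 1×10^6 L1210 cells on day 0. Treatment was given ip in 0.9% NaCl with 0.5% Tween-80, starting 24 h later. Weight change was taken on day 8. Mice were observed daily until death or 45 days. Median survival T/C and %ILS = (T/C − 1) × 100 came from survivors per NCI protocols, and 45-day survivors were counted.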

L1210 [14] = experiment: Antitumor activity was determined against the ic implanted L1210 lymphoid leukemia in mice by percent increase in life span at 100 mg/kg (treatment of 1-9qd schedule) dosage; type: functional, Mus musculus
Method in brief: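 DBA/2J mice, groups of 6 (26-32 g), got 1 × 10^5 L1210 cells ic on day 0. Dosing was ip starting 24 h later, as a sonicated solution or suspension in 0.9% NaCl with 0.5% Tween-80, over a wide dose range. Mice were followed daily until death. Median survival T/C was taken from survivors per NCI protocols, and ILS = (T/C − 1) × 100. Active range means doses giving ILS ≥25%; optimal dose means greatest ILS.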

L1210 [15] = experiment: Antitumor activity was determined against the ip implanted L1210 leukemia in mice by percent increase in life span at 200 mg/kg (treatment of 1-5qd schedule) dosage; type: functional, Mus musculus; settings: route intraperitoneal; method in brief: as §2
L1210 [16] = experiment: Antitumor activity was determined against the ic implanted L1210 lymphoid leukemia in mice by median survival time at 100 mg/kg (treatment of 1-9qd schedule) dosage; 14/7.0
P388 [17] = experiment: Antitumor activity against ip implanted P388 leukemia in mice expressed as active dose range (1 qd treatment schedule) required to produce increase in life span by >25% was determined; Range is 100-600; type: functional, Mus musculus
Method in brief: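 P388 leukemia: 1 × 10^6 cells were given ip on day 0 to DBA/2J mice, groups of 6 (23-33 g). Treatment was ip from 24 h after inoculation, vehicle 0.9% NaCl with 0.5% Tween-80. Mice were observed daily until death or 45 days. Median survival T/C was calculated from survivors per NCI protocols, and ILS = (T/C − 1) × 100. Active range means doses giving ILS ≥25%; optimal dose means greatest ILS.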

L1210 [18] = experiment: Antitumor activity was determined against the ip implanted L1210 leukemia in mice by percent median survival rate (treated/control) at 200 mg/kg (treatment of 1-5qd schedule) dosage; 17.0/7.0; type: functional, Mus musculus; settings: route intraperitoneal; method in brief: as §2
HL-60 = experiment: Compound was tested for the inhibition of human HL60 Leukemia; type: functional, cell-based
Method in brief: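 Human leukemia and solid tumor cells in culture were exposed to compound for 48 h. Viability was scored by trypan blue dye exclusion. IC50 (50% inhibition) was estimated from response curves of three separate experiments.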

CCCCCCCCCCCCCCCCCCOCC(COP(=O)(O)OP(=O)(O)OC[C@H]1O[C@@H](n2ccc(N)nc2=O)[C@@H](O)[C@@H]1O)OC(=O)CCCCCCCCCCCCCCC (mixture of isomers)
Range (L1210 [1]): 18
Range (L1210 [2]): 15

CCCCCCCCCCCCCCCC(=O)OC[C@H](COP(=O)(O)OP(=O)(O)OC[C@H]1O[C@@H](n2ccc(N)nc2=O)[C@@H](O)[C@@H]1O)OC(=O)CCCCCCCCCCCCCCC
T/C (P388 [3]): >45%
Survivors (L1210 [4]): 1
median survival time (L1210 [5]): 21 days
Range (L1210 [6]): 19
Weight change (L1210 [7]): -1.11 g mouse-1

CCCCCCCCCCCCCCCCOCC(COP(=O)(O)OP(=O)(O)OC[C@H]1O[C@@H](n2ccc(N)nc2=O)[C@@H](O)[C@@H]1O)OC(=O)CCCCCCCCCCCCCCC (mixture of isomers)
ILS (L1210 [8]): 229
ILS (P388 [9]): >309
Weight change (L1210 [10]): -1.15 g mouse-1
Weight change (P388 [11]): -1.51 g mouse-1
Range (L1210 [12]): 21
Weight change (L1210 [13]): 0.33 g mouse-1

Nc1ccn([C@@H]2O[C@H](CO)[C@@H](O)[C@@H]2O)c(=O)n1 [CYTARABINE]
ILS (L1210 [14]): 100
ILS (L1210 [15]): 143
median survival time (L1210 [16]): 14 days
Active dose range (P388 [17]): 100 mg/kg/day
median survival time (L1210 [18]): 17 days
IC50 (HL-60): 130 nM
